Activity calls are given as the source filed them.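 Rule for the calls, unless noted: active = NADPH fluorescence slope more negative than the mean of all samples by about 3 SD, 99.7% confidence; inactive = the rest.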
Experiments:
[1] = inhibitors of TNFa-induced NFkB p65 translocation, primary screen, imaging, HUVEC, MLSMR starter and 10KST1 sets (AID 438;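 active = inhibition above 20% together with a positive visual image hit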;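 note: compound added about 3h40 before a 20 min TNFalpha stimulation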;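 for inhibition: signal is the nuclear over cytoplasmic p65 intensity ratio per well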); conditions: HUVEC TNFa-induced p65 nuclear translocation; cell count: measured here: nuclei count (cytotoxicity indicator), at 2.08 µM; inhibition: at 2 µM, stronger effect = higher value, 0% TNFa-plus-vehicle, 100% no-TNFa wells
[2] = reduction of polyQ htt aggregates in cells – imaging, exon1htt(103Q)mCFP cells, high-content imaging, primary screen (AID 483;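 active = visual image review flags a hit and inhibition of aggregation exceeds 20%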;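 note: compound exposure lasted 3 days before fixation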;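 for nuclei count: percent of the per-plate median nuclei count of sample wells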); conditions: exon1htt(103Q)mCFP cell line, aggregate imaging, at 2 µM; inhibition of aggregation: stronger effect = higher value; nuclei count: measured here: cell count, toxicity
[3] = endothelial E-selectin expression blockers – imaging, HUVEC, immunofluorescence, MLSMR starter and 10KST1 sets, primary screen (AID 487;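 active = visually confirmed hit in the image check and inhibition above 20%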;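 for inhibition: signal is fraction of cell area covered by stained E-selectin grains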;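 for nuclei count: 100% = median nuclei count of all wells on the same plate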); conditions: HUVEC TNFalpha-induced E-selectin immunofluorescence imaging, at 2 µM; inhibition: stronger effect = higher value; nuclei count: measured here: cell number, toxicity
[4] = biological target: Voltage-gated potassium channel subunit beta-2 (Rattus norvegicus) (UniProt P62483); test: inhibitors of rat Kvbeta2 reductase activity – biochemical, NADPH fluorescence, primary screen (AID 622;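 active = fluorescence slope higher than the sample average by over 3 SD, cut at about -0.22 in these data, passing the limit was not always enough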;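 note: slope of raw intensity against log time taken from 70 to 1610 s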); conditions: recombinant KvBeta, 4-cyanobenzaldehyde reduction, at 10 µM, stronger effect = higher value
[5] = biological target: Voltage-gated potassium channel subunit beta-2 (Rattus norvegicus) (UniProt P62483); test: enhancers of rat Kvbeta2 NADPH turnover – biochemical, NADPH fluorescence, primary screen (AID 623); conditions: Recombinant KvBeta, NADPH fluorescence decrease slope, 10 min; at 10 µM; stronger effect = lower value;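 note: fluorescence intensity change per second fitted from 20 to 320 s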
[6] = biological target: Muscarinic acetylcholine receptor M4 (Homo sapiens) (UniProt P08173); test: M4-linked GIRK flux change, two-sided – cell-based, HEK293 M4/GIRK, thallium flux, BTC-AM, M4 allosteric agonist project, primary screen (AID 625;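 active = fluorescence slope after compound addition differing from the mean of all tested samples at 99.7% confidence, mostly higher but some lower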;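 note: thallium influx through GIRK channels coupled to M4 in HEK293 cells with BTC-AM dye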); conditions: at 10 µM, actives lie on both sides
In short: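 System: HEK293 cells with M4 receptor and GIRK channels | Incubation: Cells overnight at 37 °C, BTC-AM loading 1 h, reads 2 min total | Technique: Kinetic BTC-AM fluorescence sampled at 1 Hz, 10 s pre-addition baseline | Measure: Post-addition slope, 15–24 s, of baseline-normalized fluorescence | Control set: Carbachol positive, DMSO negative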

[7] = blockers of RIG-like receptor reporter activation – cell-based, Sendai virus stimulus, luciferase, 10K MLSCN set, TLR/RLR signaling modifier project, primary screen (AID 602276;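 active = inhibition at or above 50% at 10 µM; inactive = inhibition below 50%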;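 note: firefly luciferase from ISG56 promoter only with Renilla not read in this screen; 0% = Sendai virus plus DMSO and 100% = medium plus DMSO without virus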); conditions: HEK293 RL24 IRF3 luciferase reporter, at 10 µM, stronger effect = higher value
[8] = TLR3 IRF3 reporter activation blockers – cell-based, poly I:C stimulus, luciferase, 10K MLSCN set, primary screen (AID 602277;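 active = inhibition of the reporter signal at or above 50%; inactive = inhibition below 50%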); conditions: HEK293-TLR3 RL24 IRF3 luciferase reporter, at 10 µM, stronger effect = higher value

Chain of Muscarinic acetylcholine receptor M4 (Homo sapiens) (P08173 whole entry, looked up): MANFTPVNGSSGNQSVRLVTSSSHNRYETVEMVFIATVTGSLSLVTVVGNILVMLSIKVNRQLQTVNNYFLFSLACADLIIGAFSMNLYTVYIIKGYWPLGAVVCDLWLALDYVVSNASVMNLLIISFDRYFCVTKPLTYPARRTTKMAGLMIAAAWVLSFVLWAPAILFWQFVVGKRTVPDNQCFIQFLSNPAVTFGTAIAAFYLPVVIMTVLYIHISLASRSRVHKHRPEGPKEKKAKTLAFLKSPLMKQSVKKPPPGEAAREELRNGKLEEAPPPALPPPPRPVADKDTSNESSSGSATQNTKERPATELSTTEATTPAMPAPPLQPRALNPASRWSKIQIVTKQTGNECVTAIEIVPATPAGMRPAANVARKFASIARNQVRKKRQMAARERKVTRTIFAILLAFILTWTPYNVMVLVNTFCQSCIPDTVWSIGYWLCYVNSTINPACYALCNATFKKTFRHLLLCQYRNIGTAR
Chain of Voltage-gated potassium channel subunit beta-2 (Rattus norvegicus) (P62483 whole entry, looked up): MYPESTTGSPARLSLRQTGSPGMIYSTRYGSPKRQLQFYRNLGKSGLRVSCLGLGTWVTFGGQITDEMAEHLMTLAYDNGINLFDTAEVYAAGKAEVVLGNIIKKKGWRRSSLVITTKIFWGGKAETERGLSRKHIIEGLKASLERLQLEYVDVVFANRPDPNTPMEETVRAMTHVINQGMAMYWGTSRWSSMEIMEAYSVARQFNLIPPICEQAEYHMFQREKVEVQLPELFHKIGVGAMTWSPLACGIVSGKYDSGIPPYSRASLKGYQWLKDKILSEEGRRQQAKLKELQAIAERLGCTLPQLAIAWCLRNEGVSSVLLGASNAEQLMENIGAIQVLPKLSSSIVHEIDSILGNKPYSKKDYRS

Compound | cell count [1] | inhibition [1] | inhibition of aggregation [2] | nuclei count [2] | inhibition [3] | nuclei count [3] | fluorescence slope [4] | NADPH fluorescence slope [5] | fluorescence slope [6] | inhibition [7] | inhibition [8]
CC(C)NC(=O)c1ccccc1NC(=O)c1ccccc1N(C)S(C)(=O)=O | 554 | 25% (inactive) | 6.8% (inactive) | 104% | -155% (inactive) | 101% | -0.456 (inactive) | -5.7e-05 (inactive) | 0.00572 (inactive) | 10.6% (inactive) | 13.7% (inactive)
CCOc1ccc(NC(=O)CN(C)S(=O)(=O)c2cccs2)cc1 | 650 | -12% (inactive) | -4.9% (inactive) | 104% | -22.6% (inactive) | 113% | -0.587 (inactive) | -3.3e-05 (inactive) | 0.00617 (inactive) | -60.5% (inactive) | -62.8% (inactive)
CCN(CC)CCNC(=O)C1CCN(S(=O)(=O)N2CCCCC2)CC1 | 634 | 2.6% (inactive) | -30.2% (inactive) | 48.9% | -41.5% (inactive) | 109% | -0.412 (inactive) | 2.2e-05 (inactive) | 0.00434 (inactive) | 11.3% (inactive) | 15.8% (inactive)
CC1Cc2cc(/C(O)=C3/C(=O)C(=O)N(CCN4CCOCC4)C3c3cccc(O)c3)ccc2O1 (stereo not drawn) | 576 | -2.7% (inactive) | -17.8% (inactive) | 105% | -18.4% (inactive) | 94.9% | -0.573 (inactive) | -8.9e-05 (inactive) | 0.00539 (inactive) | -19.1% (inactive) | -6.57% (inactive)
Cc1ccc(-c2nn(C)c(=O)c3ccccc23)cc1S(=O)(=O)N1CCOCC1 | 595 | -10.5% (inactive) | -24.4% (inactive) | 101% | -64.2% (inactive) | 102% | -0.511 (inactive) | -2.7e-05 (inactive) | 0.0045 (inactive) | 8.97% (inactive) | 30.3% (inactive)
CSc1nnc(-c2cnccn2)n1C | 679 | -15.7% (inactive) | -6.5% (inactive) | 121% | -73.6% (inactive) | 109% | -0.603 (inactive) | -3.8e-06 (inactive) | 0.00641 (inactive) | 22.1% (inactive) | 25.7% (inactive)
Cc1occc1C(=O)Nc1ccccc1NC(=O)c1ccoc1C | 425 | -11.5% (inactive) | 29.8% (inactive) | 87.4% | 40.5% (inactive) | 90.2% | -0.543 (inactive) | -3.1e-05 (inactive) | 0.00485 (inactive) | 12.7% (inactive) | 24.7% (inactive)
O=c1c2nnn(Cc3ccccc3)c2ncn1-c1ccccc1 | 522 | -8.6% (inactive) | 16.2% (inactive) | 86.9% | 9% (inactive) | 99% | -0.411 (inactive) | -8.2e-05 (inactive) | 0.00572 (inactive) | 14.3% (inactive) | 25.9% (inactive)
Cc1ccc(S(=O)(=O)N(C)c2ccc(OCC(=O)OCc3c(C)noc3C)cc2)cc1 | 455 | -15.1% (inactive) | 8.4% (inactive) | 146% | -15.8% (inactive) | 108% | -0.583 (inactive) | -3.3e-05 (inactive) | 0.00507 (inactive) | 5.73% (inactive) | 14.5% (inactive)
CCn1c(=O)cc(SCC(=O)N2CCOCC2)c2ccccc21 | 460 | -1.2% (inactive) | 0.4% (inactive) | 115% | -69.7% (inactive) | 120% | -0.549 (inactive) | -2.4e-05 (inactive) | 0.00553 (inactive) | 75.8% (active) | 51.3% (active)
O=C(Cc1c(O)c2ccccc2[nH]c1=O)NCc1ccc(F)cc1 | 251 | 4.3% (inactive) | 18.1% (inactive) | 61.3% | -25.6% (inactive) | 115% | -0.544 (inactive) | -2e-05 (inactive) | 0.00681 (inactive) | 20.7% (inactive) | 24.8% (inactive)
Cc1nc(NC2=NCN(CCCN3CCOCC3)CN2)nc2c(C)cccc12 | 552 | 12.1% (inactive) | 0.1% (inactive) | 73.7% | 35.4% (inactive) | 97.1% | -0.571 (inactive) | -6.5e-05 (inactive) | 0.00567 (inactive) | 26.7% (inactive) | 31.4% (inactive)
COc1ccc(N(CC(=O)NC2CCCC2)C(=O)Cn2nnc(-c3ccc(C)cc3)n2)cc1 | 465 | -3.9% (inactive) | 8.3% (inactive) | 90.6% | -65.7% (inactive) | 106% | -0.587 (inactive) | 8e-06 (inactive) | 0.00452 (inactive) | -14.1% (inactive) | 0.19% (inactive)
COCC(=O)Nc1sc2c(c1C(=O)OC)C(C(=O)OC)CC2 (stereo not drawn) | 403 | -3.4% (inactive) | -1.9% (inactive) | 93.9% | 9.9% (inactive) | 105% | -0.481 (inactive) | 7e-05 (inactive) | 0.00577 (inactive) | -8.7% (inactive) | 0.35% (inactive)
COc1ccccc1N1CCN(C(=O)CSc2nc(-c3ccccc3)cc(=O)[nH]2)CC1 | 284 | -10.5% (inactive) | -9.2% (inactive) | 114% | -30.1% (inactive) | 124% | -0.509 (inactive) | 9.3e-06 (inactive) | 0.00621 (inactive) | -1.48% (inactive) | 6.29% (inactive)
Cc1cc(C)c(Cn2c(=O)n(CCCC(=O)NCc3ccco3)c(=O)c3ccccc32)c(C)c1 | 744 | -4.2% (inactive) | 5.8% (inactive) | 100% | -64.2% (inactive) | 112% | -0.578 (inactive) | -2.4e-05 (inactive) | 0.00693 (inactive) | 14.8% (inactive) | 17.8% (inactive)
COc1ccc(/C(O)=C2/C(=O)C(=O)N(CC3CCCO3)C2c2cccc(OC)c2)cc1 (stereo not drawn) | 717 | 3.9% (inactive) | -15.3% (inactive) | 118% | 36.2% (inactive) | 97.6% | -0.429 (inactive) | -3.2e-05 (inactive) | 0.00604 (inactive) | 14.7% (inactive) | 21.1% (inactive)
Cc1ccccc1N1CC(c2nc3ccccc3[nH]2)CC1=O (stereo not drawn) | 385 | 3% (inactive) | -1.2% (inactive) | 107% | -7.2% (inactive) | 110% | -0.478 (inactive) | -1.5e-05 (inactive) | 0.0056 (inactive) | -2.87% (inactive) | 98.3% (active)
Cc1cc(C(=O)N2CCN(C(c3ccccc3)c3ccccc3)CC2)no1 | 303 | -17.6% (inactive) | 32.7% (inactive) | 73.4% | -17.5% (inactive) | 84.1% | -0.433 (inactive) | -5.3e-05 (inactive) | 0.00719 (inactive) | 14.8% (inactive) | 12.2% (inactive)
COc1ccccc1Nc1nc(N)nc(CN2CCN(c3ccccc3F)CC2)n1 | 561 | -12.1% (inactive) | -5.7% (inactive) | 97.3% | 25.3% (inactive) | 97.6% | -0.571 (inactive) | -2.2e-05 (inactive) | 0.00301 (inactive) | -5.08% (inactive) | -10.4% (inactive)
COC(=O)c1[nH]c2ccccc2c1NC(=O)CN1CCC(C(N)=O)(N2CCCCC2)CC1 | 259 | 3.8% (inactive) | 6.6% (inactive) | 72.7% | -114% (inactive) | 168% | -0.598 (inactive) | -1.9e-05 (inactive) | 0.00286 (inactive) | 20.8% (inactive) | 30.6% (inactive)
Cc1ccc(OCC(=O)NCCN2CCCC2)cc1 | 424 | 0% (inactive) | 5% (inactive) | 101% | -65.5% (inactive) | 102% | -0.404 (inactive) | -0.000132 (inactive) | 0.00568 (inactive) | 15.6% (inactive) | 28% (inactive)
Cc1ccc(Cn2c(C)nc3c(c2=O)c2nc4ccccc4nc2n3Cc2ccco2)cc1 | 623 | -5.4% (inactive) | -11% (inactive) | 111% | -33.1% (inactive) | 91.7% | -0.557 (inactive) | -5.9e-05 (inactive) | 0.00181 (inactive) | 16.5% (inactive) | 28.3% (inactive)
O=C(CN1C(=O)C2CC=C(Cl)CC2C1=O)Nc1ccc(C(=O)O)cc1 (stereo not drawn) | 442 | 3.4% (inactive) | 10.1% (inactive) | 110% | -205% (inactive) | 122% | -0.569 (inactive) | -7.9e-05 (inactive) | 0.00409 (inactive) | 19.2% (inactive) | 20.6% (inactive)
CN(C)CC(=O)N1c2ccccc2CCc2ccc(NC(=O)c3ccc(N)cc3)cc21 | 555 | -15.6% (inactive) | 3.6% (inactive) | 95.1% | -115% (inactive) | 108% | -0.571 (inactive) | -5.5e-05 (inactive) | 0.00297 (inactive) | 11.3% (inactive) | 26.6% (inactive)
CCCCn1cnc2c(cnn2-c2ccc(Cl)cc2)c1=O | 342 | -16.3% (inactive) | -4.9% (inactive) | 102% | -72% (inactive) | 103% | -0.531 (inactive) | -2.1e-05 (inactive) | 0.00515 (inactive) | -48.5% (inactive) | -141% (inactive)
COC(=O)c1onc(C(=O)c2ccccc2)c1C(=O)OC | 405 | 2.7% (inactive) | -4.5% (inactive) | 103% | -67.9% (inactive) | 114% | -0.568 (inactive) | -4.3e-05 (inactive) | 0.00647 (inactive) | 16.3% (inactive) | 12.9% (inactive)
Cc1ccnc(NC(=O)CCC(=O)N(CC(=O)NC2CCCCC2)c2cccc(C)c2C)c1 | 426 | 4.4% (inactive) | -2.4% (inactive) | 103% | 28.9% (inactive) | 125% | -0.626 (inactive) | 3.3e-05 (inactive) | 0.00484 (inactive) | 13.1% (inactive) | 18.7% (inactive)
